Only some compounds are listed: those with a hit (about 2% of all), similar ones and a draw of the others.
RBBP9 inhibitor: human RBBP9 inhibitors, primary screen, biochemical, fluorescence polarization, FP-Rh probe, HTS; Serine hydrolase RBBP9 (Homo sapiens), O75884; recombinant RBBP9; inhibition, % at 7.94 µM; 0.2% of 220,000 active; AID 1515, 2009;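 active = inhibition above the campaign mean of all tested compounds plus 3 SD, cut at about 14% in these data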;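 note: plate controls were DMSO wells with RBBP9 for no effect and wells lacking RBBP9 protein for full effect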
Target sequence (O75884 whole entry, looked up): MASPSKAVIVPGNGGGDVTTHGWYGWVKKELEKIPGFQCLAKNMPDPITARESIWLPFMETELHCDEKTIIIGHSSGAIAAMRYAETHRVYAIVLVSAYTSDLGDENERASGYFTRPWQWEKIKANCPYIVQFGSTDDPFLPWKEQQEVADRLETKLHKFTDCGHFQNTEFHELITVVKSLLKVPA
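Test system: recombinant human RBBP9. Quantity: 2.5 µM RBBP9 dispensing solution, before mixing. Detection: FP readout at 525/598 nm. Reagent: Serine-hydrolase probe FP-Rh, 375 nM pre-mixing. Measure: % inhibition. Control set: DMSO-treated enzyme wells and wells lacking RBBP9. Buffer or medium: Tris-NaCl-Pluronic buffer, pH 8.0. Times: preincubation 30 min plus labeling 45 min at 25 °C.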
TbHK1 inh: Trypanosoma brucei hexokinase 1 inhibitors, primary screen, biochemical, G6PDH-coupled NADH absorbance, MLSCN library; hexokinase 1 [Trypanosoma brucei]; recombinant TbHK1, G6PDH-coupled NADH A340; inhibition, % at 10 µM; 0.11% of 220,000 active; AID 1430, 2008;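 active = inhibition of 50% or more in the single-dose primary screen; inactive = inhibition below 50%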
TNF necrop inh: inhibitors of TNF-alpha triggered necroptosis, primary screen, cell-based, Jurkat FADD-/-, single concentration. Jurkat FADD-/- TNF necroptosis rescue, ATP luminescence, 24 h; 0 = TNF only, 100 = no-TNF cells. activation (protection from cell death), % at 10 µM. 0.068% of 220,000 active. AID 463075, 2010;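 active = activation, meaning protection from cell death, of at least 50% relative to plate controls; inactive = activation below 50%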;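 note: necroptosis triggered by 40 ng/mL TNF-alpha added together with compound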
zVAD death inh: inhibitors of zVAD-triggered necroptosis, primary screen, L929 cells; AID 1377, 2008; viability rescue, % at 10 µM; L929 zVAD necroptosis rescue, ATP luminescence, 24 h; with zVAD 60 µM; 0.38% of 220,000 active;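 active = activation, scaled between plate controls, above about 75%, limit read from the data; inactive = activation under that limit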;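 note: 0% = zVAD with DMSO and 100% = DMSO alone without zVAD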
PfM18AAP inh: PfM18AAP inhibitors, malaria aminopeptidase, primary screen, biochemical, QFRET, recombinant enzyme; 1.2% of 290,000 active; H-Glu-NHMec fluorogenic cleavage; inhibition, % at 7.35 µM; M18 aspartyl aminopeptidase (Plasmodium falciparum 3D7); AID 1822, 2009;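 active = inhibition above the campaign mean inhibition over all tested compounds plus 3 SD, cut at about 28% in these data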;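 note: 0% = plate median of test compound wells and 100% = 2 mM ZnCl2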
Lipid droplet: inhibitors of hepatocyte lipid droplet formation, primary screen, imaging, high-throughput imaging, BODIPY stain. 0.4% of 240,000 active. inhibition, % at 6.5 µM. AML12 mouse hepatocytes, oleate lipid droplets;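 active = lipid droplet intensity inhibited by at least 50%, with more than 500 cells counted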
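Test system: AML12 mouse liver cells; schedule: overnight exposure; technique: high-content imaging of BODIPY-stained droplets and DAPI nuclei; read-out: % inhibition of corrected integrated BODIPY droplet signal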
* hit, by the source's call; nt = no result given.

SMILES	RBBP9 inhibitor	TbHK1 inh	TNF necrop inh	zVAD death inh	PfM18AAP inh	Lipid droplet
CSc1nc(N)nc(SC2C=CCCC2)c1C#N (stereo unspecified)	-11.8	2.0	-3.8	0.1	5.5	0.5
NNc1nc2c(Cl)c(Cl)ccc2s1	12.4	32.3	0.3	2.1	30.0*	17.3
O=C(N/N=C/c1ccc([N+](=O)[O-])o1)c1ccc2c(c1)OCO2	nt	nt	nt	nt	29.9*	-6.1
Cn1c(=O)cc(SCC(=O)NCCC2=CCCCC2)c2ccc(Cl)cc21	-0.5	5.1	0.9	-0.2	-0.9	-20.3
CCOc1ccc(CCNC(=O)CCn2cccc2)cc1OCC	-2.8	-1.9	-0.8	0.7	-0.9	nt
Cn1c(CCc2ccccc2)n[nH]c1=S	-3.7	-1.3	-0.4	5.5	20.1	-0.5
C/C(CCC(C)C)=N\NC(=S)Nc1cc(S(=O)(=O)N2CCOCC2)ccc1N1CCOCC1	-9.4	-5.7	2.8	0.4	28.2*	-10.6
COc1cccc(C(=O)NC2CCN(CC(=O)Nc3cccc(C)c3C)CC2)c1	5.1	-6.1	2.3	0.6	5.7	-7.6
O=C(/C=C/c1ccc([N+](=O)[O-])cc1)Nc1cccc(C(=O)Nc2ccccc2C(=O)O)c1	nt	nt	nt	nt	3.3	-3.5
Clc1ccc(CNc2ccc(CNc3ncn[nH]3)cc2)c(Cl)c1	8.1	-7.7	-3.1	0.3	28.4*	-4.2
COc1ccc(N2C(=O)C(Cl)=C(Nc3ccccc3O)C2=O)cc1	3.6	-5.8	-4.6	0.8	28.9*	-13.9
O=C(NCCCO)c1ccc2nc(-c3ccco3)c(-c3ccco3)nc2c1	8.6	-4.1	-2.2	4.2	28.5*	-10.3
O=C(CSc1nnc(NC(=O)c2ccco2)s1)Nc1ccccc1	-7.5	-13.1	0.0	0.4	2.8	1.9
Cc1ccc(/C=C2\SC(=S)N(c3cccnc3)C2=O)o1	1.6	-5.8	3.9	-0.8	31.3*	-2.8
NS(=O)(=O)c1ccc(CNC(=O)CCSCCC(=O)NCc2ccc(S(N)(=O)=O)cc2)cc1	-2.3	4.6	1.0	1.0	7.0	-16.3
CCN(CC)Cc1cc(O)c(CN(CC)CC)cc1O	-5.8	9.7	-8.2	-0.2	29.2*	-81.2
COCCNC(=O)C(c1ccc(F)cc1)N(Cc1ccccc1)C(=O)CCC(=O)Nc1ccccn1 (stereo unspecified)	nt	nt	nt	nt	-3.4	-0.4
CN(CC(=O)Nn1cnnc1)S(=O)(=O)c1ccc(Br)cc1	-4.3	-1.4	-0.7	0.3	30.4*	nt
Cc1cc2c(c(=O)n1CCCn1ccnc1)C(c1ccco1)C(C#N)=C(N)O2 (stereo unspecified)	-5.0	-0.4	-1.3	0.4	28.3*	nt
CC(=O)n1nc(-c2ccccc2)nc1NCc1ccc(N(C)C)cc1	-2.1	4.6	0.6	4.0	4.7	11.7
c1cc2c(cc1C1=NNC(=NC3CC3)SC1)OCCO2	-3.6	-9.9	-10.2	-0.2	30.8*	-2.3
COc1cc(C(=O)NCC(=O)NC(C)CCc2ccccc2)cc(OC)c1OC (stereo unspecified)	nt	nt	nt	nt	-16.2	3.8
COC(=O)c1ccc(-n2c(CCC(=O)O)ccc2-c2ccccc2)cc1	nt	nt	nt	nt	-0.6	3.0
CCn1c(=O)n(CC)c2cc(N3CCCC3)c(NC(=O)c3cccc(Cl)c3)cc21	nt	nt	nt	nt	31.7*	-5.8
COc1cc(/C=C/C(=O)OC2CC3CCC2(C)C3(C)C)ccc1O (stereo unspecified)	nt	-26.0	-1.6	1.4	nt	7.9
SMILES	RBBP9 inhibitor	TbHK1 inh	TNF necrop inh	zVAD death inh	PfM18AAP inh	Lipid droplet
O=C(Nc1ccccc1C(=O)O)c1ccc2c(c1)C(=O)N(c1cccc([N+](=O)[O-])c1)C2=O	nt	nt	nt	nt	-7.9	-1.8
O=C(NNS(=O)(=O)c1ccccc1)c1ccc([N+](=O)[O-])cc1	nt	nt	nt	nt	28.8*	15.9
Cn1c(Cc2ccccc2)n[nH]c1=S	2.9	3.5	1.2	0.7	29.6*	4.6
Cc1c(Br)c(O)c(Br)c(O)c1/C=N/n1c(-c2ccccc2)n[nH]c1=S	nt	nt	nt	nt	29.4*	2.7
CCCCNC(=O)c1ccc2nc(-c3ccco3)c(-c3ccco3)nc2c1	-5.5	-1.5	-2.1	4.4	1.8	12.1
CC(C)c1ccc(NC(=O)CCNC(=O)N2CC(=O)Nc3ccccc32)cc1	nt	nt	nt	nt	2.5	11.2
